# Hck-Nef inh: inhibitors of Nef-activated human Hck kinase, primary screen, biochemical, Z-Lyte FRET, 384-well, Hck-YEEI; hit rate 0.68% among 220,000; inhibition, % at 20 µM; Tyrosine-protein kinase HCK (Homo sapiens), P08631; Recombinant Hck-YEEI plus Nef, Z-Lyte FRET kinase assay;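 active means Hck-Nef kinase inhibition above about 50%, limit read from the data; inactive means inhibition below that limit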;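 further: 0% = DMSO with Hck plus Nef and 100% = Hck alone without Nef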
# Target sequence (P08631 whole entry, looked up): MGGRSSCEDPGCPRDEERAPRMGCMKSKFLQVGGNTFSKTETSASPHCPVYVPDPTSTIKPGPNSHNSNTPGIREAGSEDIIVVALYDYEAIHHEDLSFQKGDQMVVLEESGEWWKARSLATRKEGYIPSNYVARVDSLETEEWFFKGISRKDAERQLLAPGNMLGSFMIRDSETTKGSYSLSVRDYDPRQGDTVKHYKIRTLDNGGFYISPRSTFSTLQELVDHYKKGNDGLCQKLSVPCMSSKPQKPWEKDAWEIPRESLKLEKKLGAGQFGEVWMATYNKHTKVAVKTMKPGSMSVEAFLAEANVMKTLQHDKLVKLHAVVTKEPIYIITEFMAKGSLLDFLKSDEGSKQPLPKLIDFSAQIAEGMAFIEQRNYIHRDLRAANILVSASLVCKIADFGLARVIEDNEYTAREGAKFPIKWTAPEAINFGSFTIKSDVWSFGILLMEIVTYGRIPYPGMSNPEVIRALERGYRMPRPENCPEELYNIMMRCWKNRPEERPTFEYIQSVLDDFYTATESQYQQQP
# Runt-SMMHC FRET: inhibitors of RUNX1 Runt–CBFb-SMMHC binding, primary screen, biochemical, FRET, Cerulean-Runt, Venus-CBFb-SMMHC, uHTS; AID 1434, 2008; inhibition, % at 20 µM; Runt-related transcription factor 1 (Homo sapiens) + Core-binding factor subunit beta …; hit rate 0.74% among 220,000; Cerulean-Runt/Venus-CBFb-SMMHC FRET ratio 530/480, 1 h;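 active means mean inhibition across duplicate retests at 20 µM reaching about 50%, limit read from the data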;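 further: 0% = DMSO wells and 100% = wells with excess untagged CBFb-SMMHC; inhibitors lower the FRET ratio by blocking Runt binding to CBFb-SMMHC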
# Runt-CBFb FRET: inhibitors of RUNX1 Runt–CBFb binding, primary screen, biochemical, FRET, Cerulean-Runt, Venus-CBFb, uHTS | Cerulean-Runt/Venus-CBFb FRET ratio 530/480, 1 h | inhibition, % at 20 µM | hit rate 0.46% among 220,000 | AID 1496, 2009;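 active means inhibition over about 50% at 20 µM in the single-dose screen, limit read from the data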;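 further: 0% = DMSO wells and 100% = excess unlabeled CBFb competitor control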
#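 Measured by: fluorescence energy transfer, 422 nm excitation, 530/480 nm emission; Assay system: Cerulean-Runt domain; Medium: Tris pH 7.5 buffer with BSA; Measure: loss of energy transfer signal; Controls: 5 µM unlabeled CBFb as full-inhibition high control; Incubation: protein complex preformed 1 h, compound exposure 1 h, room temperature, dark.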
# RanGTP-Impb inh: inhibitors of RanGTP-importin-beta interaction, primary screen, biochemical, FRET, CFP-Ran, YFP-importin-beta, homogeneous. Ran GTPase (GTP-bound) - importin-beta complex. cell-free CFP-Ran/YFP-importin-beta FRET ratio. inhibition, % (no concentration beside the values). hit rate 1.1% among 300,000. AID 2216, 2009;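 active means more than half of the replicate wells show a fall in the fluorescence ratio signal beyond about 16%, limit read from the data, passing the limit was not always enough; inconclusive means exactly half of the replicate wells pass the set limit; inactive means fewer than half of replicates pass the limit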;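 further: 0% = DMSO wells and 100% = Ran loaded with GDP instead of GTP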
# Hck Nef conf: retest of Hck:Nef kinase inhibitor hits, confirmation, biochemical, Z-Lyte FRET, 384-well, p-Tyr peptide counterscreen; hit rate 28% among 1,300; shares compounds with Hck-Nef inh; Recombinant Hck-YEEI:Nef, Z-Lyte FRET kinase assay; calls only at 10 µM;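 active means average inhibition of at least 50%, with Z-scores no higher than 3 in both the phospho-tyrosine peptide and fluorescence counterscreens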
# * hit, by the source's call; i = inactive; ? = inconclusive; nt = no result shown; + = active, no number. Most compounds without a hit are left out; they make up all but 1.7% or so of the library.
SMILES,Hck-Nef inh,Runt-SMMHC FRET,Runt-CBFb FRET,RanGTP-Impb inh,others
COc1cc(C2C3=C(CCCC3=O)Nc3ccc4ncccc4c32)ccc1O (centres undefined),-15,2,4,-2,
N#Cc1ccc(Cl)cc1NC(=O)CSc1nc2nc(-c3cccs3)cc(C(F)(F)F)c2c(=O)[nH]1,67*,2,-2,4,Hck Nef conf=i
COc1cc(/C=C2/SC(=Nc3ccc(O)cc3)NC2=O)cc(OC)c1O,32,-51,-4,1,
O=C(NC(=S)Nc1ncc(Br)cc1Br)c1ccccc1,nt,nt,nt,-1,
O=C(NC(=S)Nc1ccc(Cc2ccncc2)cc1)c1ccc(F)cc1,68*,-2,-2,2,Hck Nef conf=i
O=C(CN1C(=O)S/C(=C\c2ccc(F)cc2)C1=O)NC1C=CS(=O)(=O)C1 (centres undefined),nt,nt,nt,16*,
NC(=O)c1cc(Br)cc2c3c([nH]c12)CCCC3,58*,-39,-7,-1,Hck Nef conf=+
CC(=O)N(c1ccccc1C)C1CCCC1,4,1,-1,3,
Cc1ccc(C2NC(=O)c3c(sc4c3CCN(C)C4)N2)s1 (centres undefined),1,136*,42,114*,
Cc1nc(C)c(CC(=O)N2CCc3c([nH]c4ccccc34)C2c2ccccn2)s1 (centres undefined),+,5,2,1,Hck Nef conf=i
O=C1/C(=C/C=C/c2ccco2)SC(=S)N1NS(=O)(=O)c1ccccc1,102*,6,33,nt,Hck Nef conf=+
C#CCn1c(=NC(=O)c2sc3ccccc3c2Cl)sc2cc(S(N)(=O)=O)ccc21,62*,-31,-18,3,Hck Nef conf=+
CSc1nccc(-c2sc(SC)c(C#N)c2-c2ccccc2)n1,-11,2,2,1,
COc1cc(/C=C2\SC(c3ccccc3)=NC2=O)cc(Cl)c1O,50*,69*,44,3,Hck Nef conf=+
CCOP(=O)(O)c1ccccc1OCCOCCOc1ccccc1P(=O)(O)OCC,94*,-1,0,-1,Hck Nef conf=i
CCOC(=O)CC1=C(C(=O)OCC)C(c2ccc(OC)c(OC)c2)C(C#N)=C(N)O1 (centres undefined),1,9,5,3,
CN1CCc2c(sc3c2C(=O)NC(c2ccc4c(c2)OCO4)N3)C1 (centres undefined),nt,152*,125*,41*,
Fc1ccccc1/C=N/Nc1ncnc2nc[nH]c12,56*,-1,0,-3,Hck Nef conf=+
CN(C)S(=O)(=O)c1cccc(NC(=S)N/N=C/c2ccc(O)c(O)c2O)c1,91*,9,37,4,Hck Nef conf=+
Cc1cccc(C(=O)NCCNc2nc3cc(C)c(C)cc3cc2C)c1,25,-1,-2,3,
N#CC1=C(N)Oc2cc3ccccc3cc2C1c1cccs1 (centres undefined),-3,-10,-7,-2,
CC1CC1C(=O)OCC(=O)Nc1ccc2[nH]c(=O)[nH]c2c1 (centres undefined),-10,3,2,?,
Cc1onc(-c2ccc(Cl)cc2Cl)c1-c1csc(N/N=C/c2ccccc2Cl)n1,0,1,0,-5,
Fc1cccc(/C=N/Nc2ncnc3nc[nH]c23)c1,65*,-6,0,2,Hck Nef conf=+
C/C(C/C(C)=C1/SC(=S)NC1=O)=C1\SC(=S)NC1=O,75*,20,37,nt,
CCOC(=O)Cc1c(C)c2ccc(N(CC)CC)cc2oc1=O,107*,46,10,130*,
O=C1N=c2ccccc2=C1c1sc(Nc2ccc(O)cc2)nc1O,87*,-3,-10,nt,Hck Nef conf=+
O=C(c1cc2ccccc2o1)N1CCN(c2cccc(Cl)c2)CC1,nt,nt,nt,-1,
COc1cccc(C2C(C#N)=C(N)Oc3cc(C)oc(=O)c32)c1OC (centres undefined),-3,-2,-2,-1,
O=C(c1ccoc1)N1CCC(CO)(CCc2ccccc2)CC1,5,1,1,2,

# Screening results from PubChem BioAssay.
